Active and inactive are the calls of the source. No cut-off for these calls is given here.
Assays:
[1] = test system: Insulin-regulated aminopeptidase, Lnpep (Mus musculus); assay: Inhibition of IRAP in mouse BMDC assessed as blockade of cross-presentation by measuring IL-2 level incubated for 1 day followed by compound wash out and incubated for 6 hrs with yeast cells expressing surface ovalbumin measured 20 hrs post CD8+ T cell-induction by sandwich ELISA method
T-cell = assay: Blockade of cross-presentation in mouse IRAP-deficient BMDC assessed as IL-2 level incubated for 1 day […] and incubated for 6 hrs with yeast cells expressing surface ovalbumin measured 20 hrs post CD8+ T cell-induction by sandwich ELISA method; type: functional, cell-based
Summary of the method: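 BMDCs from wild-type or IRAP knockout mice, grown 7 days from bone-marrow progenitors in IMDM/10% FCS with GM-CSF-containing J558 supernatant. Inhibitor added day 6 and kept through all steps. Day 7: serial dilutions of surface-ovalbumin yeast for 6 h, then OT-I lymph-node CD8+ T cells (T/BMDC 1.5:1) for 20 h. Supernatant IL-2 by sandwich ELISA; glutaraldehyde-fixed BMDC background subtracted; duplicate wells.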

[2] = molecular target: T1, Endoplasmic reticulum aminopeptidase 1 (Mus musculus) (UniProt Q9EQH2); assay: Inhibition of ERAP1 in mouse RAW264.7 cells assessed as reduction in interferon-gamma/LPS-induced phagocytosis after 24 hrs by fluorescent latex beads internalization assay; type: cell-based
T1 sequence (whole entry): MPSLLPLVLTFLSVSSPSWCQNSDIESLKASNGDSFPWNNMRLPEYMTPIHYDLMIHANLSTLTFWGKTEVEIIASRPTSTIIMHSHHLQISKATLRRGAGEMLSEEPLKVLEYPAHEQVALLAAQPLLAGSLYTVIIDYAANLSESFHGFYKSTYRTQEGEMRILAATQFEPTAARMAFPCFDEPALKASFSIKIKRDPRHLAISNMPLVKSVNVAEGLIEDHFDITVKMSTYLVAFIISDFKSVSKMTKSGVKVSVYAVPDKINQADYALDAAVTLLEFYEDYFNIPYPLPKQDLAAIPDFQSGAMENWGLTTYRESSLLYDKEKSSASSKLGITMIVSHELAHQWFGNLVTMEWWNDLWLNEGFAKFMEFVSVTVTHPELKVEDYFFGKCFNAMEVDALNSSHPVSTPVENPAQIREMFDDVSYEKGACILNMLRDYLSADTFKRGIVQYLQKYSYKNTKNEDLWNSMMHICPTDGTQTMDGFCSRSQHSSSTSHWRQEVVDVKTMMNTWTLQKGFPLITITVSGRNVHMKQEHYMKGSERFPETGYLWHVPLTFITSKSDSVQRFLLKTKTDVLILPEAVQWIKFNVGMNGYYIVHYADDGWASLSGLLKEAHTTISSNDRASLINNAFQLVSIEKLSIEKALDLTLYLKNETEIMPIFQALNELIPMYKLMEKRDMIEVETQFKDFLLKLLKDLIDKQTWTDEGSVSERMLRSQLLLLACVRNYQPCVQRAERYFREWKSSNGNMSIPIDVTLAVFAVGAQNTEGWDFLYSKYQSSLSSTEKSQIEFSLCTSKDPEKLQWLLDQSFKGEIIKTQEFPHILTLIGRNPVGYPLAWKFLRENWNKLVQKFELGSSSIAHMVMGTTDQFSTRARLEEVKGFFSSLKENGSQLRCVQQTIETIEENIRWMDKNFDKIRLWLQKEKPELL
Summary of the method: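 RAW264.7 cells in RPMI 1640/10% FBS, seeded 2×10^4/well for 24 h. Activated with IFN-γ (100 IU/mL) plus LPS (1 μg/mL) with or without inhibitor at various concentrations. FITC-IgG latex beads given in 1% FBS medium for 24 h at 37 °C. Uptake read as fluorescence (ex 485/em 535) after PBS washes; ED50 from curve fit.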

[3] = molecular target: Endoplasmic reticulum aminopeptidase 2 (Homo sapiens, UniProt Q6P179); assay: Inhibition of human recombinant ERAP2 expressed in baculovirus infected cabbage looper ovary Hi5 cells using L-arginyl-7-amido-4-methyl coumarin as substrate up to 100 uM after 5 to 10 mins by fluorescence assay; conditions: BTI-TN-5B1-4
Summary of the method: (§1)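 Recombinant human enzymes made in baculovirus-infected Hi5 cells, kept in 10 mM HEPES pH 7, 100 mM NaCl, 10% glycerol. ERAP1 30 nM, ERAP2 6 nM or IRAP 6 nM with 50 μM substrate (L-AMC for ERAP1 and IRAP, R-AMC for ERAP2) and varied inhibitor. Fluorescence rise followed at ex 380/em 460; IC50 from fit of activity against inhibitor concentration.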

[4] = molecular target: Leucyl-cystinyl aminopeptidase (Homo sapiens, UniProt Q9UIQ6); assay: Inhibition of human recombinant IRAP expressed in baculovirus infected cabbage looper ovary Hi5 cells using L-leucine-7-amido-4-methyl coumarin as substrate after 5 to 10 mins by fluorescence assay; design: species or system Female gonad, BTI-TN-5B1-4
[5] = molecular target: Endoplasmic reticulum aminopeptidase 1 (Homo sapiens, UniProt Q9NZ08); assay: Inhibition of human recombinant ERAP1 expressed in baculovirus infected […] using L-leucine-7-amido-4-methyl coumarin as substrate up to 100 uM after 5 to 10 mins by fluorescence assay
Summary of the method: as §1

Chain of Leucyl-cystinyl aminopeptidase (Q9UIQ6 whole entry): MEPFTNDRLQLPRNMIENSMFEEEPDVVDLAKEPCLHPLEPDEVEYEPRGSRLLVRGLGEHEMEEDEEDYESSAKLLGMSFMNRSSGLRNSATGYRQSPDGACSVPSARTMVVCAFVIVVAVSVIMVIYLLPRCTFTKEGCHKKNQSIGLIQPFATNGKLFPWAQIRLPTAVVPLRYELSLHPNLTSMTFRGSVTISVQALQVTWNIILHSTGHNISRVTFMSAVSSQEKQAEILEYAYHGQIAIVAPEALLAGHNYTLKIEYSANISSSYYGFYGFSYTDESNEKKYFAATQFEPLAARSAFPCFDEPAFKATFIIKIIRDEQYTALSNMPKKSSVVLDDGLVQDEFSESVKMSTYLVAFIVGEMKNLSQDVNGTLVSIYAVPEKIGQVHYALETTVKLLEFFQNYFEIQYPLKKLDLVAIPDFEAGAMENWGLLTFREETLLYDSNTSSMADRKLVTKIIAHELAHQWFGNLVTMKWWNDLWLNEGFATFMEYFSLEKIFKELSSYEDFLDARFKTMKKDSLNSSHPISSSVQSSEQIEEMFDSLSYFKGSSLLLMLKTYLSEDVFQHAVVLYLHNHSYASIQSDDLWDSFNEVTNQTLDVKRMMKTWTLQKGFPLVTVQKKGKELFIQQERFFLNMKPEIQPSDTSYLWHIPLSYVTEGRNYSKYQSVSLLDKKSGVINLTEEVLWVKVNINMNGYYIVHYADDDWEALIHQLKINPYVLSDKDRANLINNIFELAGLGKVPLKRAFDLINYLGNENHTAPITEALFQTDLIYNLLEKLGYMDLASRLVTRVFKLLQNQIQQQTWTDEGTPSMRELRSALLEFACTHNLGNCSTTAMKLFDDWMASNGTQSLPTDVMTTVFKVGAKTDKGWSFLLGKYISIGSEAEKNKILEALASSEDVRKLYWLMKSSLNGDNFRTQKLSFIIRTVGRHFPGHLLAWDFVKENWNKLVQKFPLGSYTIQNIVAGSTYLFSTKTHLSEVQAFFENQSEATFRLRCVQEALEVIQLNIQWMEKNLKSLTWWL
Chain of Endoplasmic reticulum aminopeptidase 1 (Q9NZ08 whole entry): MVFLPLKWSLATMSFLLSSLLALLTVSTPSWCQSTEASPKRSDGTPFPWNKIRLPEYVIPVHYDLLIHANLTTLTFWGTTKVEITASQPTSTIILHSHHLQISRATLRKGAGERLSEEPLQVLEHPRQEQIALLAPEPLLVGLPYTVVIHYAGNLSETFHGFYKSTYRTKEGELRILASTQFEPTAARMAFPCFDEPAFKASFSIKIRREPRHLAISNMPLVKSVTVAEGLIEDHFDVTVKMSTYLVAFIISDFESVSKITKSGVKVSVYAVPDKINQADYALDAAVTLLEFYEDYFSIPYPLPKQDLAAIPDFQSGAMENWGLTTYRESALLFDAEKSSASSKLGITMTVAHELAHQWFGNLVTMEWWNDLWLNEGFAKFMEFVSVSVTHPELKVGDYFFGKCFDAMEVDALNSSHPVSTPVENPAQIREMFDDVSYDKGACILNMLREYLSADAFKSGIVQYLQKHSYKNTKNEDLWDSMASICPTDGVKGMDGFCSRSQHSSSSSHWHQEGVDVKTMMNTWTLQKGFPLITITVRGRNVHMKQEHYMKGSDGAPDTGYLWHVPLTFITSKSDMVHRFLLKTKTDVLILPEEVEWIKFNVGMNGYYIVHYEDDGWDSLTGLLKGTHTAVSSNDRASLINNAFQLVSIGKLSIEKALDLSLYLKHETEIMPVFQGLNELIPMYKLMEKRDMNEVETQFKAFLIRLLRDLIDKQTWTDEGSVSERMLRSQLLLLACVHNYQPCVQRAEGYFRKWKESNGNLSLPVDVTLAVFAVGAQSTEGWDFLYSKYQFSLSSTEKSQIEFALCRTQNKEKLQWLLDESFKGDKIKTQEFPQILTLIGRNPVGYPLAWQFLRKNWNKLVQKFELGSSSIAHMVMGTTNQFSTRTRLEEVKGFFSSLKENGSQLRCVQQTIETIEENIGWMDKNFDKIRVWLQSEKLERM
Chain of Endoplasmic reticulum aminopeptidase 2 (Q6P179 whole entry): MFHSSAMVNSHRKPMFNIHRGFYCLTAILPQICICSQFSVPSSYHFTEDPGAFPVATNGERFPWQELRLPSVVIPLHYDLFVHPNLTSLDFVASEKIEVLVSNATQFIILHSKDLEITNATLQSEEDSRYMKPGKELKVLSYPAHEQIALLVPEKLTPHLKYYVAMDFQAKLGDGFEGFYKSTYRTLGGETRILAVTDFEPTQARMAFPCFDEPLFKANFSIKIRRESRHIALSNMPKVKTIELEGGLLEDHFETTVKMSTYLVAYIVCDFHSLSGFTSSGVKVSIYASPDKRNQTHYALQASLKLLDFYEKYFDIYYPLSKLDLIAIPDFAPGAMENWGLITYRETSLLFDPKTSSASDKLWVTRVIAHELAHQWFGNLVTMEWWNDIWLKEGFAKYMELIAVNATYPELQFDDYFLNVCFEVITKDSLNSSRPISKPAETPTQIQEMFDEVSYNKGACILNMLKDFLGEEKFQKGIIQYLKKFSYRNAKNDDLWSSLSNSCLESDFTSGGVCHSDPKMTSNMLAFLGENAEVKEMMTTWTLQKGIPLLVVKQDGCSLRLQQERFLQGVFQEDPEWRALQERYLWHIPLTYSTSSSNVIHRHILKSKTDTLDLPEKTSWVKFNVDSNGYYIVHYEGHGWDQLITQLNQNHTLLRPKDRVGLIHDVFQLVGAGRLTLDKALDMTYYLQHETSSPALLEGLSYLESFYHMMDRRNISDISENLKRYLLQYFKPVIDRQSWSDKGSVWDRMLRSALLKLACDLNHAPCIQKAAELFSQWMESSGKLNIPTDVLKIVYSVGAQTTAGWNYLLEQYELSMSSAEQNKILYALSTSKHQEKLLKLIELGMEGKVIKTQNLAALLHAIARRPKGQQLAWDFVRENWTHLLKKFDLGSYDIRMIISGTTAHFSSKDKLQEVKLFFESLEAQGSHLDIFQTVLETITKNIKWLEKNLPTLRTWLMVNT

Row | Structure (SMILES) | ED50 [1] | inhibition [1] | Activity (T-cell) | ED50 [2] | inhibition [2] | inhibition [3] | IC50 [4] | inhibition [5]
1 | CCCC[C@H](N)C(=O)Nc1cc(C(=O)N[C@@H](Cc2c[nH]c3ccccc23)C(=O)OCc2ccccc2)ccc1N | 6.5 nM | Dose-dependent effect | inactive | 560 nM | Dose-dependent effect | – | – | –
2 | COC(=O)[C@H](CCCCN)NC(=O)c1ccc(NC(=O)[C@@H](N)CC(C)C)c(N)c1 | – | – | – | – | – | inactive | > 100000 nM | inactive
3 | CCCC[C@H](N)C(=O)Nc1cc(C(=O)N[C@H](C(=O)O)C(C)C)ccc1N | – | – | – | – | – | – | > 100000 nM | inactive
4 | NCCC[C@H](NC(=O)c1ccc(N)c(NC(=O)[C@@H](N)CCc2ccccc2)c1)C(=O)O | – | – | – | – | – | inactive | > 100000 nM | inactive
